Published values from different studies.
Protocols differ between the studies behind these lines.
EHMT1: Histone-lysine N-methyltransferase EHMT1 (EHMT1, Homo sapiens, UniProt Q9H9B1)
PDE5A: cGMP-specific 3',5'-cyclic phosphodiesterase (PDE5A, Homo sapiens, UniProt O76074)
PARP1: Poly [ADP-ribose] polymerase 1 (PARP1, Homo sapiens, UniProt P09874)
SPHK1: Sphingosine kinase 1 (SPHK1, Homo sapiens, UniProt Q9NYA1)
CNR1: Cannabinoid receptor 1 (CNR1, Homo sapiens, UniProt P21554)
OPRK1: Kappa-type opioid receptor (OPRK1, Homo sapiens, UniProt P41145)
ADORA2A: Adenosine receptor A2a (ADORA2A, Homo sapiens, UniProt P29274)

CN(C)c1ccc(C(=C2C=CC(=[N+](C)C)C=C2)c2ccc(N(C)C)cc2)cc1 — inhibition (EHMT1; cell-free assay; 10 µM): 62%
CC(C)(C)N1C(=O)[C@@H]2Cc3c([nH]c4ccccc34)[C@H](c3cccnc3)N2C1=O — inhibition (PDE5A; enzyme activity; inhibitor; FP; 50 µM): 45%
COc1cccc2nc(-c3ccc(C(=O)N4CCN(C(=O)C5CC5)CC4)cc3F)[nH]c(=O)c12 — inhibition (PARP1; enzyme activity; inhibitor; ELISA; 10 µM): 56%
C=CCN1C(=O)[C@H]2Cc3c([nH]c4ccccc34)[C@H](c3ccc(Br)s3)N2C1=O — inhibition (PDE5A; enzyme activity; inhibitor; FP; 10 µM): 67%
O=C(O[C@@H]1Cc2c(O)cc(O)cc2O[C@@H]1c1cc(O)c(=O)c2c(O)c(O)cc([C@H]3Oc4cc(O)cc(O)c4C[C@H]3OC(=O)c3cc(O)c(O)c(O)c3)c2c1)c1cc(O)c(O)c(O)c1 — inhibition (EHMT1; cell-free assay; 10 µM): 0%
CCN1C(=O)[C@@H]2Cc3c([nH]c4ccccc34)[C@H](c3cccnc3)N2C1=O — inhibition (PDE5A; enzyme activity; inhibitor; FP; 50 µM): 24%
O=c1[nH]c(-c2c[nH]c3ncccc23)nc2ccccc12 — inhibition (PARP1; enzyme activity; inhibitor; ELISA; 1 µM): 7%
N=C(N)N1CCC[C@H]1c1nc(-c2ccc(CCC3CCCC3)c(C(F)(F)F)c2)no1 — inhibition (SPHK1; enzyme activity; inhibitor; radiometric; 1 µM): 0%
COc1cc(NC(C)=O)c(Cl)cc1C(=O)Nc1nccs1 — inhibition (CNR1; cell-free assay; 10 µM): 11.8%
N#Cc1cc(Cn2c(N3CCCC3)nc3ccccc32)ccc1F — inhibition (OPRK1; ligand displacement; 10 µM): -11.7%
O=C(c1ccc(F)cc1)N(Cc1ccccc1)C1CCCCC1 — inhibition (OPRK1; ligand displacement; 10 µM): 33%
CCCCC(CC)CNC(=N)NC(=N)NCCCCCCNC(=N)NC(=N)NCC(CC)CCCC (stereo not shown) — inhibition (EHMT1; cell-free assay; 10 µM): -22%
Ic1cccc2cnccc12 — inhibition (PARP1; enzyme activity; inhibitor; 10 µM): 19.5%
N=C(N)N1CCC[C@H]1c1nc(-c2ccc(CCC3CCCCC3)c(C(F)(F)F)c2)no1 — inhibition (SPHK1; enzyme activity; inhibitor; radiometric; 1 µM): 15%
COc1ccc(F)cc1C(=O)NCc1ccc(-c2nn([C@@H](C)C(F)(F)F)c(N)c2C(N)=O)cc1 — inhibition (Mitogen-activated protein kinase kinase kinase 3 (MAP3K3, Homo sapiens, UniProt Q99759); target engagement in cells; inhibitor; chemoproteomics; 1 µM): -38.6%
O=C1N=C(N2CCCCN2)S/C1=C\c1ccc(F)cc1O — inhibition (Thromboxane A2 receptor (TBXA2R, Homo sapiens, UniProt P21731); ligand displacement; radioligand; 10 µM): 11%
COc1ccc(-c2nc3cc(CCN4CCN(c5ccccc5)CC4)ccc3o2)cc1OC — inhibition (ADORA2A; ligand displacement; radioligand; 10 µM; cell membranes): 5%
CN(C)c1ccc2nc3ccc(=[N+](C)C)cc-3sc2c1 — inhibition (EHMT1; cell-free assay; 10 µM): 30%
COCCOc1ccc(N2CCN(CCc3ccc4oc(-c5ccco5)nc4c3)CC2)cc1 — inhibition (ADORA2A; ligand displacement; radioligand; 10 µM; cell membranes): 10%
COC(=O)[C@@H]1Cc2c([nH]c3ccccc23)[C@H](c2cccnc2)N1 — inhibition (PDE5A; enzyme activity; inhibitor; FP; 50 µM): 72%
CCCNc1nc2ccccc2n1Cc1ccc(Cl)cc1 — inhibition (OPRK1; ligand displacement; 10 µM): 11.1%
O=c1c(-c2cc(O)c(O)c(O)c2)coc2cc(O)c(O)c(O)c12 — inhibition (EHMT1; cell-free assay; 10 µM): 0%
Nc1ccc2c(c1)CCCn1nnnc1-2 — inhibition (PARP1; enzyme activity; inhibitor; 10 µM): 31%
Cc1cc(-c2ccc(/N=N/c3ccc4c(S(=O)(=O)O)cc(S(=O)(=O)O)c(N)c4c3O)c(C)c2)ccc1/N=N/c1ccc2c(S(=O)(=O)O)cc(S(=O)(=O)O)c(N)c2c1O — inhibition (EHMT1; cell-free assay; 10 µM): 48%
Oc1ccc(N2CCN(Cc3ccc4oc(-c5ccco5)nc4c3)CC2)cc1 — inhibition (ADORA2A; ligand displacement; radioligand; 10 µM; cell membranes): 11%
O=C(c1ccc(Cl)cc1)N(Cc1ccccc1)C1CCCCC1 — inhibition (CNR1; cell-free assay; 10 µM): 11.1%
O=C(Nc1ccc(S(=O)(=O)N2CCC(Cl)CC2)cc1)c1ccc([N+](=O)[O-])o1 — inhibition (Sigma non-opioid intracellular receptor 1 (SIGMAR1, Homo sapiens, UniProt Q99720); ligand displacement; radioligand; 10 µM): 38%
Oc1cccc(Nc2nc(-c3ccc(F)cc3F)cs2)c1 — inhibition (CNR1; cell-free assay; 10 µM): 5.9%
COc1ccc(-c2nc3cc(CCCN4CCN(c5ccccc5)CC4)ccc3o2)cc1OC — inhibition (ADORA2A; ligand displacement; radioligand; 10 µM; cell membranes): 11%
CCN(c1cc(C#CCN2CCOCC2)cc(C(=O)NCc2c(C)cc(C)[nH]c2=O)c1C)[C@H]1CC[C@H](N(C)CCOC)CC1 — inhibition (EHMT1; enzyme activity; inhibitor; 1 µM): 9%
[H]/N=C(\N)N1CCC[C@H]1c1nc(-c2ccc(OCC=Cc3cccc(C(F)(F)F)c3)c(C(F)(F)F)c2)no1 — inhibition (SPHK1; enzyme activity; inhibitor; radiometric; 1 µM): 0%
CC(C)CCn1c(SCC(=O)Nc2ccccc2C(F)(F)F)nc2nccnc2c1=O — inhibition (SPHK1; enzyme activity; inhibitor; 10 µM): < 20%
[H]/N=C(\N)N1CCC[C@H]1c1nc(-c2ccc(OCC=CCCCC)c(C(F)(F)F)c2)no1 — inhibition (SPHK1; enzyme activity; inhibitor; radiometric; 1 µM): 23%
O=C(O[C@@H]1Cc2c(O)cc(O)cc2O[C@@H]1c1cc(O)c(O)c(O)c1-c1c([C@H]2Oc3cc(O)cc(O)c3C[C@H]2O)cc(O)c(O)c1O)c1cc(O)c(O)c(O)c1 — inhibition (EHMT1; cell-free assay; 10 µM): -3%
[H]/N=C(\N)N1CCC[C@H]1c1nc(-c2ccc(OCC=Cc3ccccc3C(F)(F)F)c(C(F)(F)F)c2)no1 — inhibition (SPHK1; enzyme activity; inhibitor; radiometric; 1 µM): 0%
CCN1C(=O)[C@@H]2Cc3c([nH]c4ccccc34)[C@H](c3ccc(OC)c(OC)c3)N2C1=O — inhibition (PDE5A; enzyme activity; inhibitor; FP; 50 µM): 52%
CN1CCN(CCCOc2ccc(=O)n(-c3ccc(Cl)c(Cl)c3)n2)CC1 — inhibition (Sodium channel protein type 9 subunit alpha (SCN9A, Homo sapiens, UniProt Q15858); ligand displacement; 1 µM): 20.5%
COC(=O)[C@H]1Cc2c([nH]c3ccccc23)[C@H](c2ccc(OC)c(OC)c2)N1C(=O)CCl — inhibition (PDE5A; enzyme activity; inhibitor; FP; 50 µM): 75%
COc1cc2c(cc1OC)-c1nnnn1CCC2 — inhibition (PARP1; enzyme activity; inhibitor; 10 µM): 60%
CS(=O)(=O)Nc1cccc(-c2csc(NC(=O)CSc3nc4nccnc4c(=O)n3CCc3ccccc3)n2)c1 — inhibition (SPHK1; enzyme activity; inhibitor; 10 µM): 9%
CCN(Cc1ccccc1C(F)(F)F)C(=O)C1CCN(S(=O)(=O)c2ccc3[nH]ncc3c2)CC1 — inhibition (OPRK1; ligand displacement; radioligand; 10 µM): 5%
COc1ccc([C@@H]2c3[nH]c4ccccc4c3C[C@@H]3C(=O)N(C(C)(C)C)C(=O)N23)cc1OC — inhibition (PDE5A; enzyme activity; inhibitor; FP; 50 µM): 54%
[H]/N=C(\N)N1CCC[C@H]1c1nc(-c2ccc(OCC=Cc3ccc(F)cc3)c(C(F)(F)F)c2)no1 — inhibition (SPHK1; enzyme activity; inhibitor; radiometric; 1 µM): 0%
CCN(CC)c1ccc(C2Nc3ccc(C(=O)c4ccccc4)cc3NC3=C2C(=O)CC(C)(C)C3)cc1 (stereo not shown) — inhibition (OPRK1; ligand displacement; radioligand; 10 µM): 10%
O=C(CSc1nc2nccnc2c(=O)n1CCc1ccccc1)Nc1ccccc1 — inhibition (Phosphatidylinositol 4-phosphate 3-kinase C2 domain-containing subunit beta (PIK3C2B, Homo sapiens, UniProt O00750); enzyme activity; inhibitor; 10 µM): 72%
CCCCc1ccc(CCc2ccc(-c3noc([C@@H]4CCCN4C(=N)N)n3)cc2C(F)(F)F)cc1 — inhibition (SPHK1; enzyme activity; inhibitor; radiometric; 1 µM): 6%
